Experimental data published in ChEMBL document CHEMBL4004789, “Isochromans and Related Constituents from the Endophytic Fungus Annulohypoxylon truncatum of Zizania caduciflora and Their Anti-Inflammatory Effects” (J Nat Prod, 2017).
Activity calls are given as the source filed them. The calls are words filed in the database; no cut-off is given here.

Columns and labels:
[1] = Cytotoxicity against C57BL/6 mouse BMDC at 50 uM after 24 hrs by CCK8 assay; format: cell-based
How it was run: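 GM-CSF-derived C57BL/6 BMDCs were seeded at ~1 × 10⁴ cells/well and cultured overnight. Compound was added across a dose series for 24 h. CCK-8 reagent was then added for 1 h, and absorbance at 450 nm was read as viable cell number. Triplicate wells.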

BMDC [2] = experiment: Anti-inflammatory activity in C57BL/6 mouse BMDC assessed as inhibition of LPS-induced TNFalpha production at 50 uM pretreated for 1 hr followed by LPS-stimulation after 18 hrs by ELISA; format: functional, cell-based
How it was run: (§1)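 Wild-type C57BL/6 mouse bone marrow cells were grown 6 days in RPMI 1640 with 10% FBS, 50 μM β-ME, 2 mM glutamine and 3% J558L supernatant (GM-CSF). Non-adherent DCs were plated at 1 × 10⁵/well and given compound at 50 μM for 1 h. They were then stimulated with 10 ng/mL Salmonella minnesota LPS. Supernatant cytokine was measured by ELISA at 18 h. Mean + SD, ≥3 independent experiments in triplicate.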

BMDC [3] = experiment: Anti-inflammatory activity in C57BL/6 mouse BMDC assessed as inhibition of LPS-induced IL12 p40 production at 50 uM pretreated for 1 hr followed by LPS-stimulation after 18 hrs by ELISA; format: functional, cell-based; how it was run: as §1
[4] = Anti-inflammatory activity in C57BL/6 mouse BMDC assessed as inhibition of LPS-induced IL-6 production pretreated for 1 hr followed by LPS-stimulation after 18 hrs by ELISA; format: functional, cell-based
How it was run: (§2)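 BMDCs came from wild-type C57BL/6 bone marrow, cultured 6 days with GM-CSF-containing J558L supernatant in RPMI 1640 with 10% FBS; loosely adherent cells were used. Cells were plated at 1 × 10⁵/well and pretreated 1 h with compound at 2, 5, 10, 25 and 50 μM. Stimulation was 10 ng/mL S. minnesota LPS. Murine cytokine in 18 h supernatants was measured by ELISA. Mean + SD, ≥3 independent experiments in triplicate.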

BMDC [5] = experiment: Anti-inflammatory activity in C57BL/6 mouse BMDC assessed as inhibition of LPS-induced IL-6 production at 50 uM pretreated for 1 hr followed by LPS-stimulation after 18 hrs by ELISA; format: functional, cell-based; how it was run: as §1
[6] = Anti-inflammatory activity in C57BL/6 mouse BMDC assessed as inhibition of LPS-induced TNFalpha production pretreated for 1 hr followed by LPS-stimulation after 18 hrs by ELISA; format: functional, cell-based; how it was run: as §2
[7] = Anti-inflammatory activity in C57BL/6 mouse BMDC assessed as inhibition of LPS-induced IL12 p40 production pretreated for 1 hr followed by LPS-stimulation after 18 hrs by ELISA; format: functional, cell-based; how it was run: as §2

Row | IC50 [4] [µM] | IC50 [6] [µM] | IC50 [7] [µM] | SMILES | Activity [1] | inhibition (BMDC [2]) | inhibition (BMDC [3]) | inhibition (BMDC [5])
1 | 5.3 | 37.6 | 19.4 | C[C@@H]1CC2=C(CO1)C(=O)[C@](C)(O)[C@@H](O)C2 | Non-Toxic | Active | Active | Active
2 | > 100 | > 100 | > 100 | C[C@@H]1Cc2cc(O)cc(O)c2CO1 | Non-Toxic | – | – | –
3 | > 100 | > 100 | > 100 | COc1cc2c(c(O)c1O)CO[C@H](C)[C@H]2O | Non-Toxic | – | – | –
4 | > 100 | > 100 | > 100 | COc1c2c(cc(O)c1O[C@H]1O[C@H](CO)[C@@H](O)[C@H]1O)C[C@@H](C)OC2 | Non-Toxic | – | – | –
5 | > 100 | > 100 | > 100 | COc1c(O)cc2c(c1O)CO[C@H](C)C2 | Non-Toxic | – | – | –
6 | > 100 | > 100 | > 100 | Cc1ccc2c(c1O)C(=O)O[C@H](C)C2 | Non-Toxic | – | – | –
7 | > 100 | > 100 | > 100 | COc1cc2c(c(O)c1OC)CO[C@H](C)C2 | Non-Toxic | – | – | –
8 | > 100 | > 100 | > 100 | COc1cc2c(c(O)c1OC)CO[C@H](C)[C@H]2O | Non-Toxic | – | – | –

Row | SMILES | IC50 [4] [µM] | IC50 [6] [µM] | IC50 [7] [µM] | Activity [1] | inhibition (BMDC [2]) | inhibition (BMDC [3]) | inhibition (BMDC [5])
9 | C[S+]([O-])c1ccc(-c2nc(-c3ccc(F)cc3)c(-c3ccncc3)[nH]2)cc1 (stereo not drawn) [SB-203580] | 3.5 | 7.2 | 5 | – | – | – | –
